Laboratory results as given in ChEMBL document CHEMBL2311304, “Design, synthesis and in vitro and in vivo antitumor activities of novel bivalent β-carbolines” (Eur J Med Chem, 2013).

Assays:
[1] = system: Mus musculus; assay: Toxicity in C57BL/6 mouse assessed as maximum weight loss at 40 mg/kg, ip; format: organism-based; parameters: dose 40 mg/kg, route intraperitoneal; details: in vivo
How it was run: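 Tumor-bearing mice, 10 females per group, were inoculated s.c. in the armpit with 2 × 10^6 viable tumor cells. Compound was given i.p. once daily for 7 consecutive days, starting 24 h after inoculation. […] Body weight was recorded every 3 days until sacrifice on day 21.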

[2] = system: Mus musculus; assay: Neurotoxicity in C57BL/6 mouse at 1 to 500 mg/kg, ip for 14 days; format: toxicity, organism-based; parameters: dose 1-500 mg/kg, route intraperitoneal; details: in vivo, 336 h
How it was run: (§1)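 Healthy C57BL/6 mice (9–12 weeks, 18–22 g) were fasted overnight with free access to water. Each received a single i.p. dose of 1.0–500 mg kg-1 in 0.5% CMC-Na, 10 mice per group (5 male, 5 female). Mice were watched continuously for 2 h, intermittently to 24 h, then occasionally to 14 days for tremor, twitch, jumping and supination. At day 14 they were killed and heart, liver and kidneys were examined macroscopically.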

[3] = system: Mus musculus; assay: Toxicity in C57BL/6 mouse assessed as heart damage at 1 to 500 mg/kg, ip for 14 days; format: organism-based; parameters: dose 1-500 mg/kg, route intraperitoneal; details: in vivo, 336 h; how it was run: as §1
[4] = system: KB; assay: Cytotoxicity against human epidermoid carcinoma of the nasopharynx KB cells assessed as reduction in optical density by MTT assay; format: functional, cell-based
How it was run: (§2)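 Cells were cultured in RPMI-1640 with 10% (v/v) fetal calf serum, 100 µg ml-1 penicillin and 100 µg ml-1 streptomycin at 37 °C in humidified 5% CO2. Compounds were dissolved in DMSO, with final DMSO at 2% (v/v) or lower. MTT staining was used, with three replicate wells per point. IC50 is the concentration giving a 50% drop in optical density versus untreated cells.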

[5] = system: A-375; assay: Cytotoxicity against human malignant melanoma A375 cells assessed as reduction in optical density by MTT assay; format: functional, cell-based; how it was run: as §2
[6] = Antitumor activity in mouse Lewis lung cancer cells inoculated mouse assessed as tumor inhibition rate at one fifth of LD50 concentration once a day for consecutive 7 days by ip; format: functional, Cancer cell lines; parameters: scale not given: the % may be the effect or the level left
How it was run: (§3)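 Each tumour line was first grown in mice for 7 days, then harvested. Viable cells (2 × 10^6 per mouse) were injected s.c. into the armpit. Dosing began 24 h later: i.p., about one fifth of LD50, daily for 7 days, 10 female mice per group. […] Body weight was recorded every 3 days. Tumours were excised and weighed on day 21 to give inhibition rate.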

[7] = system: Mus musculus; assay: Toxicity in C57BL/6 mouse assessed as liver damage at 1 to 500 mg/kg, ip for 14 days; format: organism-based; parameters: dose 1-500 mg/kg, route intraperitoneal; details: in vivo, 336 h; how it was run: as §1
[8] = system: 769-P; assay: Cytotoxicity against human renal carcinoma 769-P cells assessed as reduction in optical density by MTT assay; format: functional, cell-based; how it was run: as §2
[9] = system: Mus musculus; assay: Toxicity in C57BL/6 mouse assessed as kidney damage at 1 to 500 mg/kg, ip for 14 days; format: organism-based; parameters: dose 1-500 mg/kg, route intraperitoneal; details: in vivo, 336 h; how it was run: as §1
[10] = system: SK-OV-3; assay: Cytotoxicity against human ovary adenocarcinoma SKOV3 cells assessed as reduction in optical density by MTT assay; format: functional, cell-based; details: SK-OV-3, Female gonad; how it was run: as §2
[11] = system: CT26; assay: Antitumor activity in mouse CT26 colon cancer cells inoculated mouse assessed as tumor inhibition rate at one fifth of LD50 concentration once a day for consecutive 7 days by ip; format: functional; parameters: scale not given: the % may be the effect or the level left; how it was run: as §3
[12] = system: BGC-823; assay: Cytotoxicity against human gastric carcinoma BGC823 cells assessed as reduction in optical density by MTT assay; format: functional, cell-based; how it was run: as §2
[13] = Acute toxicity in ip treated C57BL/6 mouse for 14 days; format: organism-based; details: in vivo
How it was run: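 C57BL/6 mice (9–12 weeks, 18–22 g) were fasted overnight with free water. They received single i.p. doses of 1.0–500 mg kg-1 in 0.5% CMC-Na, 10 mice per group (5 male, 5 female). Mice were watched continuously for 2 h, then intermittently to 24 h, then occasionally to 14 days. Heart, liver and kidneys were checked macroscopically. LD50 was derived graphically.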

[14] = system: B16; assay: Antitumor activity in mouse B16 melanoma cell lines cells inoculated mouse assessed as tumor inhibition rate at one fifth of LD50 concentration once a day for consecutive 7 days by ip; format: functional; parameters: scale not given: the % may be the effect or the level left; how it was run: as §3
[15] = system: H22; assay: Antitumor activity in mouse H22 liver cancer cells inoculated mouse assessed as tumor inhibition rate at one fifth of LD50 concentration once a day for consecutive 7 days by ip; format: functional; parameters: scale not given: the % may be the effect or the level left; how it was run: as §3
[16] = Antitumor activity in mouse Sarcoma 180 cells inoculated mouse assessed as tumor inhibition rate at one fifth of LD50 concentration once a day for consecutive 7 days by ip; format: functional; parameters: scale not given: the % may be the effect or the level left; how it was run: as §3

Row | Structure (SMILES) | Activity [1] | Activity [2] | Activity [3] | IC50 [4] | IC50 [5] | Activity [6] | Activity [7] | IC50 [8] | Activity [9] | IC50 [10] | Activity [11] | IC50 [12] | LD50 at 336 h [13] | Activity [14] | Activity [15] | Activity [16]
1 | Cc1nccc2c3ccccc3n(CCCCCCn3c4ccccc4c4ccnc(C)c43)c12 | 5.1% | Non-toxic | Non-toxic | 87.9 µM | 38 µM | 42.1% | Non-toxic | 149 µM | Non-toxic | 16.9 µM | 39.6% | 134 µM | – | – | – | –
2 | c1ccc2c(c1)c1ccncc1n2CCCCn1c2ccccc2c2ccncc21 | 14.5% | Non-toxic | Non-toxic | > 200 µM | > 200 µM | 34.2% | Non-toxic | – | Non-toxic | > 200 µM | 39.7% | 59.7 µM | – | – | – | –
3 | Cc1nccc2c3cc(Br)ccc3n(CCCCCn3c4ccc(Br)cc4c4ccnc(C)c43)c12 | – | – | – | > 200 µM | > 200 µM | – | – | 4.3 µM | – | > 200 µM | – | > 200 µM | – | – | – | –
4 | Cc1nccc2c3ccccc3n(CCCCCCCCn3c4ccccc4c4ccnc(C)c43)c12 | – | – | – | > 200 µM | > 200 µM | – | – | > 200 µM | – | > 200 µM | – | > 200 µM | – | – | – | –
5 | CCOC(=O)c1cc2c3ccccc3n(CCCCCCCCCn3c4ccccc4c4cc(C(=O)OCC)nc(-c5cc(OC)c(OC)c(OC)c5)c43)c2c(-c2cc(OC)c(OC)c(OC)c2)n1 | – | – | – | > 200 µM | > 200 µM | – | – | > 200 µM | – | > 200 µM | – | > 200 µM | – | – | – | –
6 | Cc1nccc2c3ccccc3n(CCCn3c4ccccc4c4ccnc(C)c43)c12 | – | – | – | 160 µM | 69.5 µM | – | – | 145 µM | – | 26.4 µM | – | > 200 µM | – | – | – | –
7 | Brc1cccc2c3ccncc3n(CCCCCCn3c4cnccc4c4cccc(Br)c43)c12 | – | – | – | > 200 µM | > 200 µM | – | – | > 200 µM | – | > 200 µM | – | > 200 µM | – | – | – | –
8 | Cc1nccc2c3ccc(OC(C)C)cc3n(CCCCCCCCCn3c4cc(OC(C)C)ccc4c4ccnc(C)c43)c12 | – | – | – | 112 µM | 43.3 µM | – | – | 40 µM | – | 101 µM | – | > 200 µM | – | – | – | –
9 | Brc1ccc2c(c1)c1ccncc1n2CCCCn1c2ccc(Br)cc2c2ccncc21 | – | – | – | > 200 µM | > 200 µM | – | – | 3.1 µM | – | 8.9 µM | – | > 200 µM | – | – | – | –
10 | c1ccc2c(c1)c1ccncc1n2CCCCCCCCn1c2ccccc2c2ccncc21 | – | – | – | > 200 µM | > 200 µM | – | – | > 200 µM | – | 33.5 µM | – | > 200 µM | – | – | – | –
11 | Cc1nccc2c3cc(Br)ccc3n(CCCCCCn3c4ccc(Br)cc4c4ccnc(C)c43)c12 | – | – | – | > 200 µM | > 200 µM | – | – | > 200 µM | – | 63.4 µM | – | > 200 µM | – | – | – | –
12 | c1ccc2c(c1)c1ccnc(-c3ccsc3)c1n2CCCCCCCCn1c2ccccc2c2ccnc(-c3ccsc3)c21 | – | – | – | > 200 µM | 32.1 µM | – | – | > 200 µM | – | > 200 µM | – | > 200 µM | – | – | – | –
13 | COc1ccc2c3ccnc(C)c3n(CCCCCCn3c4cc(OC)ccc4c4ccnc(C)c43)c2c1 | – | – | – | 155 µM | 35.3 µM | – | – | > 200 µM | – | 11.7 µM | – | > 200 µM | – | – | – | –
14 | CCCCOc1ccc2c3ccnc(C)c3n(CCCCn3c4cc(OCCCC)ccc4c4ccnc(C)c43)c2c1 | – | – | – | 6.8 µM | 3.8 µM | – | – | > 200 µM | – | 5.5 µM | – | 8.5 µM | – | – | – | –
15 | CCOC(=O)c1cc2c3ccccc3n(CCCCCCn3c4ccccc4c4cc(C(=O)OCC)nc(-c5cccnc5)c43)c2c(-c2cccnc2)n1 | – | – | – | > 200 µM | > 200 µM | – | – | > 200 µM | – | 68.3 µM | – | > 200 µM | – | – | – | –
16 | c1ccc2c(c1)c1ccncc1n2CCCCCCCn1c2ccccc2c2ccncc21 | – | – | – | > 200 µM | > 200 µM | – | – | 53 µM | – | > 200 µM | – | > 200 µM | – | – | – | –
17 | COc1cc(-c2nccc3c4ccccc4n(CCCCCCn4c5ccccc5c5ccnc(-c6cc(OC)c(OC)c(OC)c6)c54)c23)cc(OC)c1OC | 7.2% | Non-toxic | Non-toxic | > 200 µM | 5.9 µM | 43.3% | Non-toxic | 16.8 µM | Non-toxic | > 200 µM | 45.8% | > 200 µM | 200 mg/kg | – | – | –
18 | c1ccc2c(c1)c1ccnc(-c3ccsc3)c1n2CCCCCCn1c2ccccc2c2ccnc(-c3ccsc3)c21 | – | – | – | > 200 µM | > 200 µM | – | – | > 200 µM | – | > 200 µM | – | > 200 µM | – | – | – | –
19 | COc1ccc2c3ccnc(C)c3n(CCCCCn3c4cc(OC)ccc4c4ccnc(C)c43)c2c1 | – | – | – | 5 µM | < 1.4 µM | – | – | 81 µM | – | 1.7 µM | – | 58.6 µM | – | – | – | –
20 | Cc1nccc2c3ccccc3n(CCCCn3c4ccccc4c4ccnc(C)c43)c12 | 21.5% | Non-toxic | Non-toxic | 6.4 µM | 13.1 µM | 40.4% | Non-toxic | 6.5 µM | Non-toxic | 4.8 µM | 50.8% | 22.3 µM | – | 29.9% | 42.3% | 56.2%
21 | Cc1nccc2c3ccc(OC(C)C)cc3n(CCCCCCn3c4cc(OC(C)C)ccc4c4ccnc(C)c43)c12 | 10.2% | Non-toxic | Non-toxic | 19.8 µM | 18.5 µM | 49.6% | Non-toxic | 95.4 µM | Non-toxic | 17.1 µM | 51.2% | 194 µM | – | 20.5% | 39.7% | 40.6%
